ChEMBL document CHEMBL5058577, “EUbOPEN Chemogenomics Library 2 (Multiplex)” (2022)

System: HEK-293T
Test: Multiplex assay against HEK293T
Format: toxicity, cell-based
Details: human
Procedure, shortened: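 Compound was added to live cells that had been stained at seeding with Hoechst33342, BioTracker Green Microtubule Cytoskeleton Dye, MitoTracker Red and Annexin V Alexa Fluor 680, and imaging followed on a CQ1 microscope at 37°C and 5% CO2. CellPathfinder machine-learning gating divided cells into Hoechst high-intensity objects or normal cells, normal cells into healthy, pyknosed or fragmented nuclei, and pyknosed cells into mitotic or apoptotic. Tubulin, mitochondrial-mass and membrane-permeability phenotypes are per cents of healthy-nucleus cells.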

[1] = 12 h, 1 µM, compound concentration 1 uM, replicate 1
[2] = 12 h, 1 µM, compound concentration 1 uM, replicate 2
[3] = 12 h, 10 µM, compound concentration 10 uM, replicate 1
[4] = 12 h, 10 µM, compound concentration 10 uM, replicate 2
[5] = 24 h, 1 µM, compound concentration 1 uM, replicate 1
[6] = 24 h, 1 µM, compound concentration 1 uM, replicate 2
[7] = 24 h, 10 µM, compound concentration 10 uM, replicate 1
[8] = 24 h, 10 µM, compound concentration 10 uM, replicate 2
[9] = 48 h, 1 µM, compound concentration 1 uM, replicate 1
[10] = 48 h, 1 µM, compound concentration 1 uM, replicate 2
[11] = 48 h, 10 µM, compound concentration 10 uM, replicate 1
[12] = 48 h, 10 µM, compound concentration 10 uM, replicate 2

In the case of `COC[C@@H](c1ccc(C(F)(F)F)cc1)N1CCN(C2(C)CCN(C(=O)c3c(C)ncnc3C)CC2)C[C@@H]1C.O=C(O)/C=C\C(=O)O` [VICRIVIROC MALEATE], the “Population Apoptotic (%)” value [1] is reported as 46%, the “Population Fragmented Nuclei (%)” value [1] is reported as 7% and the “Population Healthy Nuclei (%)” value [1] is reported as 80%. For the same compound, the “Population Hoechst High Intensity Objects (%)” value [1] was 9%, the “Population Membrane Permeable-Phenotype (%)” value [1] was 0% and the “Population Mitochondria Different-Phenotype (%)” value [1] was 47%. The “Population Mitotic Cells (%)” value [1] was 53%, the “Population Normal (%)” value [1] was 90% and the “Population Pyknosed Nuclei (%)” value [1] was 12%. The “Population Tubulin-Different-Phenotype (%)” value [1] was 27%, the “Total Cell Count” value [1] was 406 and the “Population Apoptotic (%)” value [2] was 45%. The “Population Hoechst High Intensity Objects (%)” value [2] was 5%, the “Population Mitochondria Different-Phenotype (%)” value [2] was 51% and the “Population Mitotic Cells (%)” value [2] was 54%. The “Population Normal (%)” value [2] was 94%, the “Population Pyknosed Nuclei (%)” value [2] was 11% and the “Population Tubulin-Different-Phenotype (%)” value [2] was 17%. For the same compound, the “Total Cell Count” value [2] was 387, the “Population Apoptotic (%)” value [3] was 44% and the “Population Fragmented Nuclei (%)” value [3] was 6%. For the same compound, the “Population Healthy Nuclei (%)” value [3] was 75%, the “Population Hoechst High Intensity Objects (%)” value [3] was 8% and the “Population Membrane Permeable-Phenotype (%)” value [3] was 0%. The “Population Mitochondria Different-Phenotype (%)” value [3] was 63%, the “Population Mitotic Cells (%)” value [3] was 55% and the “Population Normal (%)” value [3] was 91%. The “Population Pyknosed Nuclei (%)” value [3] was 18%, the “Population Tubulin-Different-Phenotype (%)” value [3] was 57% and the “Total Cell Count” value [3] was 315. For the same compound, the “Population Apoptotic (%)” value [4] was 62%, the “Population Fragmented Nuclei (%)” value [4] was 5% and the “Population Healthy Nuclei (%)” value [4] was 72%. For the same compound, the “Population Hoechst High Intensity Objects (%)” value [4] was 16%, the “Population Mitochondria Different-Phenotype (%)” value [4] was 78% and the “Population Mitotic Cells (%)” value [4] was 37%. For the same compound, the “Population Normal (%)” value [4] was 83%, the “Population Pyknosed Nuclei (%)” value [4] was 21% and the “Population Tubulin-Different-Phenotype (%)” value [4] was 51%. The “Total Cell Count” value [4] was 265, the “Population Apoptotic (%)” value [5] was 30% and the “Population Fragmented Nuclei (%)” value [5] was 9%. The “Population Healthy Nuclei (%)” value [5] was 79%, the “Population Hoechst High Intensity Objects (%)” value [5] was 6% and the “Population Membrane Permeable-Phenotype (%)” value [5] was 0%. The “Population Mitochondria Different-Phenotype (%)” value [5] was 24%, the “Population Mitotic Cells (%)” value [5] was 69% and the “Population Normal (%)” value [5] was 93%. The “Population Pyknosed Nuclei (%)” value [5] was 10%, the “Population Tubulin-Different-Phenotype (%)” value [5] was 21% and the “Total Cell Count” value [5] was 564. For the same compound, the “Population Apoptotic (%)” value [6] was 31%, the “Population Healthy Nuclei (%)” value [6] was 82% and the “Population Hoechst High Intensity Objects (%)” value [6] was 5%. For the same compound, the “Population Membrane Permeable-Phenotype (%)” value [6] was 1%, the “Population Mitotic Cells (%)” value [6] was 68% and the “Population Normal (%)” value [6] was 94%. For the same compound, the “Population Pyknosed Nuclei (%)” value [6] was 8%, the “Population Tubulin-Different-Phenotype (%)” value [6] was 11% and the “Total Cell Count” value [6] was 515. The “Population Apoptotic (%)” value [7] was 34%, the “Population Fragmented Nuclei (%)” value [7] was 6% and the “Population Healthy Nuclei (%)” value [7] was 80%. For the same compound, the “Population Hoechst High Intensity Objects (%)” value [7] was 6%, the “Population Membrane Permeable-Phenotype (%)” value [7] was 0% and the “Population Mitochondria Different-Phenotype (%)” value [7] was 53%. The “Population Mitotic Cells (%)” value [7] was 66%, the “Population Normal (%)” value [7] was 93% and the “Population Pyknosed Nuclei (%)” value [7] was 13%. The “Population Tubulin-Different-Phenotype (%)” value [7] was 49%, the “Total Cell Count” value [7] was 406 and the “Population Apoptotic (%)” value [8] was 60%. The “Population Fragmented Nuclei (%)” value [8] was 10%, the “Population Healthy Nuclei (%)” value [8] was 77% and the “Population Hoechst High Intensity Objects (%)” value [8] was 16%. For the same compound, the “Population Mitochondria Different-Phenotype (%)” value [8] was 70%, the “Population Mitotic Cells (%)” value [8] was 39% and the “Population Normal (%)” value [8] was 83%. The “Population Pyknosed Nuclei (%)” value [8] was 12%, the “Population Tubulin-Different-Phenotype (%)” value [8] was 39% and the “Total Cell Count” value [8] was 310. For the same compound, the “Population Apoptotic (%)” value [9] was 21%, the “Population Fragmented Nuclei (%)” value [9] was 11% and the “Population Healthy Nuclei (%)” value [9] was 80%. For the same compound, the “Population Hoechst High Intensity Objects (%)” value [9] was 2%, the “Population Membrane Permeable-Phenotype (%)” value [9] was 1% and the “Population Mitochondria Different-Phenotype (%)” value [9] was 13%. For the same compound, the “Population Mitotic Cells (%)” value [9] was 78%, the “Population Normal (%)” value [9] was 97% and the “Population Pyknosed Nuclei (%)” value [9] was 7%. The “Population Tubulin-Different-Phenotype (%)” value [9] was 12%, the “Total Cell Count” value [9] was 930 and the “Population Apoptotic (%)” value [10] was 34%. For the same compound, the “Population Fragmented Nuclei (%)” value [10] was 13%, the “Population Healthy Nuclei (%)” value [10] was 81% and the “Population Mitochondria Different-Phenotype (%)” value [10] was 11%. For the same compound, the “Population Mitotic Cells (%)” value [10] was 65%, the “Population Pyknosed Nuclei (%)” value [10] was 5% and the “Population Tubulin-Different-Phenotype (%)” value [10] was 8%. For the same compound, the “Total Cell Count” value [10] was 751, the “Population Apoptotic (%)” value [11] was 38% and the “Population Fragmented Nuclei (%)” value [11] was 12%. The “Population Healthy Nuclei (%)” value [11] was 75%, the “Population Hoechst High Intensity Objects (%)” value [11] was 4% and the “Population Membrane Permeable-Phenotype (%)” value [11] was 0%. The “Population Mitochondria Different-Phenotype (%)” value [11] was 49%, the “Population Mitotic Cells (%)” value [11] was 61% and the “Population Normal (%)” value [11] was 95%. For the same compound, the “Population Pyknosed Nuclei (%)” value [11] was 11%, the “Population Tubulin-Different-Phenotype (%)” value [11] was 35% and the “Total Cell Count” value [11] was 559. The “Population Apoptotic (%)” value [12] was 53%, the “Population Fragmented Nuclei (%)” value [12] was 14% and the “Population Healthy Nuclei (%)” value [12] was 70%. The “Population Hoechst High Intensity Objects (%)” value [12] was 11%, the “Population Mitochondria Different-Phenotype (%)” value [12] was 50% and the “Population Mitotic Cells (%)” value [12] was 46%. The “Population Normal (%)” value [12] was 88%, the “Population Pyknosed Nuclei (%)” value [12] was 15% and the “Population Tubulin-Different-Phenotype (%)” value [12] was 38%. For the same compound, the “Total Cell Count” value [12] was 394.
